Here are results for 13 molecules from BindingDB's records for doi:10.1016/j.bmc.2013.02.060 (National Institute On Drug Abuse and The National Institute …, 2013).

The Ki is the equilibrium dissociation constant of an inhibitor or competing ligand from its target.

The structures appear in SMILES notation.

Sequence of Delta-type opioid receptor (P41143 whole entry): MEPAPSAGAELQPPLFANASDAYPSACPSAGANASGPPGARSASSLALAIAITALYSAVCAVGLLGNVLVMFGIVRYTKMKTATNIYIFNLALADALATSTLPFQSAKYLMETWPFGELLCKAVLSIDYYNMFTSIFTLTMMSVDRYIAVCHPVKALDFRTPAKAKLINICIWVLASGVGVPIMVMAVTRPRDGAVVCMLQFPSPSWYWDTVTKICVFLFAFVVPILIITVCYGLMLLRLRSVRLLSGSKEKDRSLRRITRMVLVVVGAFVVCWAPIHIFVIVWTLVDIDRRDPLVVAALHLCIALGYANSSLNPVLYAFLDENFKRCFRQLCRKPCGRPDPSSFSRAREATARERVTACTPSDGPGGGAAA

This test has as its target Delta-type opioid receptor (Homo sapiens, UniProt P41143). The experiment in a line: Displacement of [3H]DADLE from human recombinant delta opioid receptor expressed in CHO cell membranes after 2 hrs by liquid scintillation counting analysis. Put shortly: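 Human DOR stably expressed in CHO cells; washed membranes (~30 µg protein/tube) incubated with ~2 nM [3H]DADLE and 10 drug concentrations in 50 mM Tris-HCl pH 7.4 with protease inhibitors, 2 h at 25 °C. Levallorphan defined nonspecific binding.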
Consider `Oc1ccc2c(c1)[C@]1(CCc3ccccc3)CCN(CCc3ccccc3)C[C@@H]1O2`, for which the Ki stood at 0.039 µM.

For the molecule `CN1CC[C@@]2(CCc3ccc(F)cc3)c3cc(O)ccc3O[C@H]2C1`, the inhibitory constant (Ki) was 0.128 µM.

As to `CN1CC[C@@]2(C)c3cc(O)ccc3O[C@H]2C1`, the Ki was greater than 10 µM.

As for `CN1CC[C@@]2(CCCCCc3ccccc3)c3cc(O)ccc3O[C@H]2C1`, the Ki is 0.075 µM.

As for `Oc1ccc2c(c1)[C@]1(CCc3ccccc3)CCN(CCc3cccc(C(F)(F)F)c3)C[C@@H]1O2`, the inhibitory constant (Ki) turned out to be 0.063 µM.

For `Oc1ccc2c(c1)[C@]1(CCc3ccccc3)CCN(CCc3ccccc3C(F)(F)F)C[C@@H]1O2`, the inhibition constant (Ki) was found to be 0.136 µM.

In the case of `Oc1ccc2c(c1)[C@]1(CCc3ccccc3)CCN(CC3CC3)C[C@@H]1O2`, the inhibitory constant (Ki) came out at 0.024 µM.

Turning to `Oc1ccc2c(c1)[C@]1(CCc3ccccc3)CCN(CCCc3ccccc3)C[C@@H]1O2`, the Ki came to 0.111 µM.

Turning to `CCCC[C@@]12CCN(C)C[C@@H]1Oc1ccc(O)cc12`, the inhibition constant (Ki) was found to be 0.207 µM.

As for `Oc1ccc2c(c1)[C@]1(CCc3ccccc3)CCN(CCc3ccc(C(F)(F)F)cc3)C[C@@H]1O2`, the Ki stood at 0.026 µM.

As to `Oc1ccc2c(c1)[C@]1(CCc3ccccc3)CCN(CCc3ccc(F)cc3)C[C@@H]1O2`, the Ki is 0.034 µM.

Take `Oc1ccc2c(c1)[C@]1(CCc3ccccc3)CCN(CCc3ccccc3F)C[C@@H]1O2`: the Ki was 0.026 µM.

For `CN1CC[C@@]2(CCc3ccccc3F)c3cc(O)ccc3O[C@H]2C1`, the inhibitory constant (Ki) came to 0.052 µM.
